{"source": "the M2OR odorant receptor database", "data": [{"biological_target": "T1, OR12D2 (Homo sapiens) (UniProt P58182)", "T1 sequence (whole entry)": "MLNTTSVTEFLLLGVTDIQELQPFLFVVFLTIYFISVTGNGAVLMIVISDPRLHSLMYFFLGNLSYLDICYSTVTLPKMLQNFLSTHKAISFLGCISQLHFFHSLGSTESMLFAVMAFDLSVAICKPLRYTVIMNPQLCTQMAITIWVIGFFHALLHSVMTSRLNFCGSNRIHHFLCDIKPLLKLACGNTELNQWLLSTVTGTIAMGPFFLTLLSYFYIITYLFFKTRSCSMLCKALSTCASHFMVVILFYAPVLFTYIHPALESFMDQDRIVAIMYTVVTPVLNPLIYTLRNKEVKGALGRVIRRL", "details": "stereoisomer not certain", "method_in_brief": "(§1)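 Transient luciferase assays in mammalian cell lines were common, though methods varied by source. The values come from published papers and their supplementary material, with extra details from the original authors when needed. Responsive refers to a measured signal the original authors judged statistically different from baseline, and non-responsive (inactive) to the remainder.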", "values": [{"molecule": "CCCC(S)CCOC(C)=O", "note": "(stereo not drawn);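 also: active if original authors judged signal statistically different from baseline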", "odorant receptor agonist call": "inactive"}, {"molecule": "CC(CO)CS", "note": "(stereo not drawn)", "odorant receptor agonist call": "inactive"}, {"molecule": "CC(=O)c1c(C)c([N+](=O)[O-])c(C(C)(C)C)c([N+](=O)[O-])c1C", "odorant receptor agonist call": "inactive"}, {"molecule": "CCCCCC(S)C(C)CO", "note": "(stereo not drawn)", "odorant receptor agonist call": "inactive"}, {"molecule": "CCC1OC(C)=C(O)C1=O", "note": "(stereo not drawn)", "odorant receptor agonist call": "inactive"}, {"molecule": "CCCCCCC=CCCC=O", "odorant receptor agonist call": "inactive"}, {"molecule": "CCC1OC(=O)C(O)=C1C", "note": "(stereo not drawn)", "odorant receptor agonist call": "inactive"}, {"molecule": "CCCCC(S)C(C)CO", "note": "(stereo not drawn)", "odorant receptor agonist call": "inactive"}]}, {"biological_target": "T2, OR12D3 (Homo sapiens) (UniProt Q9UGF7)", "T2 sequence (whole entry)": "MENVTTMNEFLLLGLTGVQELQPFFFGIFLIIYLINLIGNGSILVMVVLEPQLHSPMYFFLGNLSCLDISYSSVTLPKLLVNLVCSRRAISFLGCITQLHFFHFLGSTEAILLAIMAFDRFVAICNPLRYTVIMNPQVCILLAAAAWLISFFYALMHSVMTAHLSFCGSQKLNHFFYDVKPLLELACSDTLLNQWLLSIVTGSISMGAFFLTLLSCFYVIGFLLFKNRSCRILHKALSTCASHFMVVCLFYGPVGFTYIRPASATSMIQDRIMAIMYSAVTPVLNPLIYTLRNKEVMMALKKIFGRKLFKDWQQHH", "details": "stereoisomer not certain", "method_in_brief": "as §1", "values": [{"molecule": "CC1=NC(C)C(C)S1", "note": "(stereo not drawn)", "odorant receptor agonist call": "inactive"}, {"molecule": "CCCCCC(=O)C(C)C(C)=O", "note": "(stereo not drawn)", "odorant receptor agonist call": "inactive"}, {"molecule": "Cc1cnc(C)c(C)n1", "odorant receptor agonist call": "inactive"}, {"molecule": "CCC(S)C(C)CO", "note": "(stereo not drawn)", "odorant receptor agonist call": "inactive"}, {"molecule": "CC1CCCCCCCCCCCCC(=O)C1", "note": "(stereo not drawn)", "odorant receptor agonist call": "inactive"}, {"molecule": "CC1=C(O)C(=O)C(C)O1", "note": "(stereo not drawn)", "odorant receptor agonist call": "inactive"}, {"molecule": "CC1=C(O)C(=O)OC1C", "note": "(stereo not drawn)", "odorant receptor agonist call": "inactive"}, {"molecule": "CCCC(S)CCOC(C)=O", "note": "(stereo not drawn)", "odorant receptor agonist call": "inactive"}, {"molecule": "CC(CO)CS", "note": "(stereo not drawn)", "odorant receptor agonist call": "inactive"}, {"molecule": "CC(=O)c1c(C)c([N+](=O)[O-])c(C(C)(C)C)c([N+](=O)[O-])c1C", "odorant receptor agonist call": "inactive"}, {"molecule": "CCCCCC(S)C(C)CO", "note": "(stereo not drawn)", "odorant receptor agonist call": "inactive"}, {"molecule": "CCC1OC(C)=C(O)C1=O", "note": "(stereo not drawn)", "odorant receptor agonist call": "inactive"}, {"molecule": "CCCCCCC=CCCC=O", "odorant receptor agonist call": "inactive"}, {"molecule": "CCC1OC(=O)C(O)=C1C", "note": "(stereo not drawn)", "odorant receptor agonist call": "inactive"}, {"molecule": "CCCCC(S)C(C)CO", "note": "(stereo not drawn)", "odorant receptor agonist call": "inactive"}]}, {"biological_target": "T3, OR13A1 (Homo sapiens) (UniProt Q8NGR1)", "T3 sequence (whole entry)": "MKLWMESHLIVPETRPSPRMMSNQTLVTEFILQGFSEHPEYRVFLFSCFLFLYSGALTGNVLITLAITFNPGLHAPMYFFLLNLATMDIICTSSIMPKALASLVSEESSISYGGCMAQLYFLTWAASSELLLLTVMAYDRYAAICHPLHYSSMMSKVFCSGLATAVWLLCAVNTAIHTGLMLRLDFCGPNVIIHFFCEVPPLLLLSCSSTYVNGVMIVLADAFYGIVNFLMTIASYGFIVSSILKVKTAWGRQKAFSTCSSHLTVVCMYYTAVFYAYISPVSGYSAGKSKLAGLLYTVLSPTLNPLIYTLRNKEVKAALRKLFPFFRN", "details": "stereoisomer not certain", "method_in_brief": "as §1", "values": [{"molecule": "CC1=NC(C)C(C)S1", "note": "(stereo not drawn)", "odorant receptor agonist call": "inactive"}, {"molecule": "CCCCCC(=O)C(C)C(C)=O", "note": "(stereo not drawn)", "odorant receptor agonist call": "inactive"}, {"molecule": "Cc1cnc(C)c(C)n1", "odorant receptor agonist call": "inactive"}, {"molecule": "CCC(S)C(C)CO", "note": "(stereo not drawn)", "odorant receptor agonist call": "inactive"}, {"molecule": "CC1CCCCCCCCCCCCC(=O)C1", "note": "(stereo not drawn)", "odorant receptor agonist call": "inactive"}, {"molecule": "CC1=C(O)C(=O)C(C)O1", "note": "(stereo not drawn)", "odorant receptor agonist call": "inactive"}, {"molecule": "CC1=C(O)C(=O)OC1C", "note": "(stereo not drawn)", "odorant receptor agonist call": "inactive"}, {"molecule": "CCCC(S)CCOC(C)=O", "note": "(stereo not drawn)", "odorant receptor agonist call": "inactive"}, {"molecule": "CC(CO)CS", "note": "(stereo not drawn)", "odorant receptor agonist call": "inactive"}, {"molecule": "CC(=O)c1c(C)c([N+](=O)[O-])c(C(C)(C)C)c([N+](=O)[O-])c1C", "odorant receptor agonist call": "inactive"}, {"molecule": "CCCCCC(S)C(C)CO", "note": "(stereo not drawn)", "odorant receptor agonist call": "inactive"}, {"molecule": "CCC1OC(C)=C(O)C1=O", "note": "(stereo not drawn)", "odorant receptor agonist call": "inactive"}, {"molecule": "CCCCCCC=CCCC=O", "odorant receptor agonist call": "inactive"}, {"molecule": "CCC1OC(=O)C(O)=C1C", "note": "(stereo not drawn)", "odorant receptor agonist call": "inactive"}, {"molecule": "CCCCC(S)C(C)CO", "note": "(stereo not drawn)", "odorant receptor agonist call": "inactive"}]}, {"biological_target": "T4, OR13C2 (Homo sapiens) (UniProt Q8NGS9)", "T4 sequence (whole entry)": "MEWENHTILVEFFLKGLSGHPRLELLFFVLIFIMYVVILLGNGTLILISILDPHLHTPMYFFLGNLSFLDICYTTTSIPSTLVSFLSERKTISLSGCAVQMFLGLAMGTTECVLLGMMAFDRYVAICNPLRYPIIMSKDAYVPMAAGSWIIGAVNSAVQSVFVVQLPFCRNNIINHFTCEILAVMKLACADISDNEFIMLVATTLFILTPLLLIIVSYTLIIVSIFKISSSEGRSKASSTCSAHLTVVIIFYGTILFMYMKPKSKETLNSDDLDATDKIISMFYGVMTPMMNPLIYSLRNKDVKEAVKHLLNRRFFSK", "details": "stereoisomer not certain", "method_in_brief": "as §1", "values": [{"molecule": "CC1=NC(C)C(C)S1", "note": "(stereo not drawn)", "odorant receptor agonist call": "inactive"}, {"molecule": "CCCCCC(=O)C(C)C(C)=O", "note": "(stereo not drawn)", "odorant receptor agonist call": "inactive"}, {"molecule": "Cc1cnc(C)c(C)n1", "odorant receptor agonist call": "inactive"}, {"molecule": "CCC(S)C(C)CO", "note": "(stereo not drawn)", "odorant receptor agonist call": "inactive"}, {"molecule": "CC1CCCCCCCCCCCCC(=O)C1", "note": "(stereo not drawn)", "odorant receptor agonist call": "inactive"}, {"molecule": "CC1=C(O)C(=O)C(C)O1", "note": "(stereo not drawn)", "odorant receptor agonist call": "inactive"}, {"molecule": "CC1=C(O)C(=O)OC1C", "note": "(stereo not drawn)", "odorant receptor agonist call": "inactive"}, {"molecule": "CCCC(S)CCOC(C)=O", "note": "(stereo not drawn)", "odorant receptor agonist call": "inactive"}, {"molecule": "CC(CO)CS", "note": "(stereo not drawn)", "odorant receptor agonist call": "inactive"}, {"molecule": "CC(=O)c1c(C)c([N+](=O)[O-])c(C(C)(C)C)c([N+](=O)[O-])c1C", "odorant receptor agonist call": "inactive"}, {"molecule": "CCCCCC(S)C(C)CO", "note": "(stereo not drawn)", "odorant receptor agonist call": "inactive"}, {"molecule": "CCC1OC(C)=C(O)C1=O", "note": "(stereo not drawn)", "odorant receptor agonist call": "inactive"}, {"molecule": "CCCCCCC=CCCC=O", "odorant receptor agonist call": "inactive"}, {"molecule": "CCC1OC(=O)C(O)=C1C", "note": "(stereo not drawn)", "odorant receptor agonist call": "inactive"}, {"molecule": "CCCCC(S)C(C)CO", "note": "(stereo not drawn)", "odorant receptor agonist call": "inactive"}]}]}
